Consider 6 compounds from ChEMBL document CHEMBL4043302, “Lead Diversification at the Nanomole Scale Using Liver Microsomes and Quantitative Nuclear Magnetic Resonance Spectroscopy: Application to Phosphodiesterase 2 Inhibitors” (J Med Chem, 2018).

Series [1] has as its system Liver. As to the kind of experiment: Drug metabolism in mouse liver microsomes assessed as 7-(5-(4-Chlorophenyl)-3-(hydroxymethyl)-1-methyl-1H-pyrazol-4-yl)-2,5-dimethylimidazo[5,1-f ][1,2,4]triazin-4(3H)-one formation at 20 uM after 1.5 hrs by UHPLC-UV-HRMS method. Type of series: ADME, microsome. The method in brief: (§1)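 Preparative incubation: substrate 20 µM with liver microsomes (2 mg/mL) of the listed species in 0.1 M potassium phosphate, pH 7.5, with MgCl2 3.3 mM and NADPH 1.3 mM. Run at 37°C in a shaking water bath and stopped with an equal volume of CH3CN. Products were fractionated by HPLC and quantified by qNMR in d6-DMSO.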

The test system of series [2] is Liver. As to the kind of experiment: Drug metabolism in mouse liver microsomes assessed as 7-(5-(4-Chlorophenyl)-1,3-dimethyl-1H-pyrazol-4-yl)-5-(hydroxymethyl)-2-methylimidazo[5,1-f ][1,2,4]triazin-4(3H)-one formation at 20 uM after 1.5 hrs by UHPLC-UV-HRMS method. Format: ADME, microsome. A digest of the protocol:
as §1

A short description of series [3]: Intrinsic clearance in human hepatocytes assessed per million cells at 1 uM after 0.5 to 4 hrs by HPLC-HRMS method. Type of series: ADME, cell-based, Hepatocyte. To be noted: human hepatocytes, read-out: CLH. The method in brief:
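Compound at 1 µM was dried from d6-DMSO and redissolved in Williams E medium. Pooled human hepatocytes were added at 680000 cells/mL. Samples were quenched in water/CH3CN (2:1) with 2% formic acid and clozapine as internal standard, then analysed by HPLC-HRMS in positive-ion full scan. k came from the slope of ln peak-area ratio versus time; CLint = k / cell concentration. Non-specific binding was not measured.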

Series [4] is described as follows: Apparent permeability across RRCK cells after 1.5 hrs. Format: ADME, cell-based, Canis lupus familiaris, MDCKII-LE. To be noted: dog, MDCK.
Series [5] can be described thus: Drug level in cynomolgus monkey liver microsomes treated with 5-(Difluoromethyl)-7-(1,3-dimethyl-5-(4-(trifluoromethyl)phenyl)-1H-pyrazol-4-yl)-2-methylimidazo[5,1-f ][1,2,4]triazin-4(3H)-one at 20 uM after 1.5 hrs by UHPLC-UV-HRMS method. Type of series: ADME, Macaca fascicularis, microsome. A digest of the protocol: as §1
Series [6] has as its system Liver. As to the kind of experiment: Drug level in mouse liver microsomes treated with 7-(5-(4-Chlorophenyl)-1,3-dimethyl-1H-pyrazol-4-yl)-2,5-dimethylimidazo[5,1-f ][1,2,4]triazin-4(3H)-one at 20 uM after 1.5 hrs by UHPLC-UV-HRMS method. Format: ADME, microsome. A digest of the protocol: as §1
(Liver microsomes are vesicles of endoplasmic reticulum, rich in cytochrome P450 enzymes.)

Series [7] is described as follows: Drug metabolism in cynomolgus monkey liver microsomes assessed as 5-(Difluoromethyl)-7-(3-(hydroxymethyl)-1-methyl-5-(4-(trifluoromethyl)phenyl)-1H-pyrazol-4-yl)-2-methylimidazo[5,1-f ]-[1,2,4]triazin-4(3H)-one formation at 20 uM after 1.5 hrs by UHPLC-UV-HRMS method. Format: ADME, Macaca fascicularis, microsome. The method in brief:
as §1

Series [8] can be described thus: Drug metabolism in cynomolgus monkey liver microsomes assessed as 5-(Difluoromethyl)-2-methyl-7-(3-methyl-5-(4-(trifluoromethyl)-phenyl)-1H-pyrazol-4-yl)imidazo[5,1-f ][1,2,4]triazin-4(3H)-one at 20 uM after 1.5 hrs by UHPLC-UV-HRMS method. Format: ADME, Macaca fascicularis, microsome. A digest of the protocol:
as §1

The subject of series [9] is Liver. In words: Drug level in human liver microsomes treated with 5-(5-(Cyclopentylmethyl)-4,5,6,7-tetrahydropyrazolo[1,5-a]-pyrazin-3-yl)-7-methylimidazo[5,1-f ][1,2,4]triazin-4(3H)-one at 20 uM after 1.5 hrs by UHPLC-UV-HRMS method. Type of series: ADME, microsome. The method in brief: as §1
Series [10] has as its target cGMP-dependent 3',5'-cyclic phosphodiesterase (Homo sapiens, UniProt O00408). As to the kind of experiment: Inhibition of human PDE2A1 using 3',5'-[3H]cGMP as substrate after 30 mins by scintillation proximity assay. Background: Scintillation proximity formats need no separation of bound from free tracer.

SMILES strings stand for the structures. pIC50: −log10 of the molar value.

Sequence of cGMP-dependent 3',5'-cyclic phosphodiesterase (O00408 whole entry): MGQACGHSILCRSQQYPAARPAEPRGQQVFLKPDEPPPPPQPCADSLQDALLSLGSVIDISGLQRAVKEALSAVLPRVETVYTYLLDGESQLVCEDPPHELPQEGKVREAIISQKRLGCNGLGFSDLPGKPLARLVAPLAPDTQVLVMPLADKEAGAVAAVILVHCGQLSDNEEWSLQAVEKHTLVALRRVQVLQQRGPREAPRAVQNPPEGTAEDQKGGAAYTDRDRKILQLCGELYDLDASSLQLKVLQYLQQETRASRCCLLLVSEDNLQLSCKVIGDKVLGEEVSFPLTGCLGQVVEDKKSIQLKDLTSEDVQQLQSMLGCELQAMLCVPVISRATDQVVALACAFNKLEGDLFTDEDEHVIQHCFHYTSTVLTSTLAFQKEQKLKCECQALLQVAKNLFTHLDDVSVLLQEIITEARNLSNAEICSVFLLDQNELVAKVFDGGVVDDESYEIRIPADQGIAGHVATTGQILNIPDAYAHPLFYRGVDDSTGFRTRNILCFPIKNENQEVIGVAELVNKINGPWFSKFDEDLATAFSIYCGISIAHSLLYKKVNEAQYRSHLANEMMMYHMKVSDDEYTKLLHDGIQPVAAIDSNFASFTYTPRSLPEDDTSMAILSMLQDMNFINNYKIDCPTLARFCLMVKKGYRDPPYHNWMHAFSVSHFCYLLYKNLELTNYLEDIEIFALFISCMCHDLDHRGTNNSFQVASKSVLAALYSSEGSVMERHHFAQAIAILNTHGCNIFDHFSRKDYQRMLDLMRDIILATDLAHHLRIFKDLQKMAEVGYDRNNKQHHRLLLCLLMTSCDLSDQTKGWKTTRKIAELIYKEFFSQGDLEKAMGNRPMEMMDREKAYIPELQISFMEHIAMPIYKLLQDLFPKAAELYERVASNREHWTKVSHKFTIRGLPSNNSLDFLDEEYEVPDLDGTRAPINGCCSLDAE

On to `Cc1nn2c(-c3c(C)nn(C)c3-c3ccc(Cl)cc3)nc(C)c2c(=O)[nH]1`, for which the Drug metabolism entry with Liver [1] and in the series with Liver [2] was “Metabolite_Detected” each time. Further, the hepatocyte CLint at 1 µM in [3] came to 32 µL/min/1e6 cells.
As to `Cc1nn2c(-c3c(C)n[nH]c3-c3ccc(C(F)(F)F)cc3)nc(C(F)F)c2c(=O)[nH]1`, the Papp at 1.5 h in [4] is 10 ×10⁻⁶ cm/s. The hepatocyte CLint at 1 µM in series [3] was 6.4 µL/min/1e6 cells. Also, the Drug metabolism entry in [5] is “Metabolite_Detected”.
Consider `Cc1nn2c(-c3c(CO)nn(C)c3-c3ccc(Cl)cc3)nc(C)c2c(=O)[nH]1`, for which the Papp at 1.5 h in series [4] came to 19 ×10⁻⁶ cm/s. In addition, in the series with Liver [6], the Drug metabolism entry is recorded as “Metabolite_Detected”. Moreover, in series [3], the hepatocyte CLint at 1 µM came to 11 µL/min/1e6 cells.
On the same counts, the results for `Cc1nn2c(-c3c(C)nn(C)c3-c3ccc(Cl)cc3)nc(CO)c2c(=O)[nH]1` are 4.9 ×10⁻⁶ cm/s, “Metabolite_Detected” and 15 µL/min/1e6 cells.
Consider `Cc1nn2c(-c3c(C)nn(C)c3-c3ccc(C(F)(F)F)cc3)nc(C(F)F)c2c(=O)[nH]1`, for which the Papp at 1.5 h in [4] is 23 ×10⁻⁶ cm/s. In addition, the Drug metabolism result in series [7] and in series [8] was “Metabolite_Detected” each time. In addition, the hepatocyte CLint at 1 µM in series [3] came to 5.3 µL/min/1e6 cells.
Take `Cc1nc(-c2cnn3c2CN(CC2CCCC2O)CC3)c2c(=O)[nH]cnn12` (single isomer, unassigned; diastereomer 1): the apparent permeability (Papp) at 1.5 h in [4] was determined as 1.8 ×10⁻⁶ cm/s. For the same compound, in the series with Liver [9], the Drug metabolism entry is given as “Metabolite_Detected”. The pIC50 in series [10] was less than 5.70. Also, the hepatocyte CLint at 1 µM in series [3] amounted to 5.4 µL/min/1e6 cells.

Usually Papp stands for a coefficient for how fast a substance crosses the barrier. One may read the pIC50 as the negative decadic logarithm of the IC50, by convention in mol/L.
